# RAM network inh: inhibitors of the yeast RAM network; S. cerevisiae dse1pr::URA3 reporter, 5-FOA growth OD615, 2 d; analog-sensitive cbk1-as2 kinase mutant strain; inhibition, % at 50 µM; actives 1.8% (n = 190,000); AID 868;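 active means inhibition above a set limit, 3 SD over mean compound inhibition, cut at about 8.4% in these data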;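 further: inhibition rescues growth on 5-FOA so higher OD means more RAM inhibition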
# Yeast life ext: yeast lifespan extension; S. cerevisiae growth with nicotinamide, OD615; deaD strain in restrictive glucose medium; inhibition of the nicotinamide effect, % at 10 µM; actives 0.68% (n = 130,000); AID 775;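 active means inhibition above a set limit, placed 3 SD over the median of all compounds, cut at about 26% in these data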
#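 Material: Modified budding yeast, DeaD strain | Medium: Restrictive glucose medium | Probe or stimulus: 1.5 mM nicotinamide | Dosing: Single dose 10 µM compound, 0.25% DMSO | Times: 48 h at 30 °C | Technique: OD615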
# BB579 growth dn: chemicals that inhibit yeast BB579 growth in restrictive medium (lifespan-shortening candidates); inhibition, % at 10 µM; actives 0.51% (n = 140,000); S. cerevisiae BB579 growth, OD615, 48 h;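 active means inhibition above a set limit, 3 SD over the mean compound inhibition, cut at about 44% in these data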
#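 System: Saccharomyces cerevisiae DeaD strain BB579, replicative lifespan model yeast | Buffer or medium: Restrictive glucose-based CSMM-D medium | Times: 4 h preincubation and 48 h exposure at 30 °C | Detection: OD615 turbidity measurement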
# Phagocytosis inh: macrophage phagocytosis inhibition; J774A.1 macrophage IgG-bead phagocytosis, imaging; inhibition, % at 5 µM; actives 0.07% (n = 110,000); AID 1029;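 active means inhibition above the mean of the plate negative controls plus 5 SD, cut at about 13% in these data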;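 further: phagocytic index as fraction of beads internalized from green versus red external bead signal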
# Measles CPE: protection of cells from measles virus | protection (pct of control), % at 4 µM | actives 1.5% (n = 140,000) | Measles virus-infected cells, CPE protection, absorbance; in the data active means protection mostly above about 24%, no sharp cut-off; inactive means mostly below about 26%
# Hits are given with their value; . = inactive; / = no result shown. Sampled rows, rich in hits. Any-hit rate of the full collection: about 3.6%.
SMILES,RAM network inh,Yeast life ext,BB579 growth dn,Phagocytosis inh,Measles CPE
CCn1nc(CC(=O)Nc2nnc(CC(=O)N3CCOCC3)s2)c2ccccc2c1=O,.,.,.,.,28
CC(C(=O)Nc1ccc(N2CCOCC2)cc1)N1C(=O)c2ccccc2C1=O (stereo not given),.,.,.,/,.
CN1CCN(C(=O)C2(NC(=O)Nc3ccccc3Cl)CCCCC2)CC1,.,/,.,/,.
O=C1NC(=S)S/C1=C\c1ccc(SCc2ccccc2)o1,10.0,.,.,.,.
CCCCNC(=O)c1onc(CSc2cccc3ccccc23)c1C(=O)O,.,.,.,/,.
COc1ccccc1-c1nnc(SCC(=O)NC2CCS(=O)(=O)C2)n1CCc1ccccc1 (stereo not given),.,.,.,.,58.8
CCOc1ccc(/C=C/C(O)=C2/C(=O)NC3(C)CC2c2ccccc2O3)cc1OC (stereo not given),.,/,/,/,/
CCNC(=O)/C(=C/c1cccc([N+](=O)[O-])c1)NC(=O)c1ccc(C)cc1,.,/,/,/,/
CCCc1cc(=O)[nH]c(SCC(=O)c2cc(C)n(C(C)COC)c2C)n1 (stereo not given),.,.,.,/,45.4
COC(=O)c1ccc2c(c1)S(=O)(=O)NC(=NCc1ccco1)S2,.,.,.,.,85
Cc1ccc(Nc2nnc(-c3ccc(N4CCOCC4)c([N+](=O)[O-])c3)c3ccccc23)cc1,.,.,.,.,35
C[n+]1ccn(CC(=O)c2ccc(Cl)cc2)c1,.,.,.,.,38.8
Cn1c(SCC(=O)Nc2cccc(S(=O)(=O)NC3=NCCCCC3)c2)nnc1-c1ccccc1,.,/,/,/,/
CC(C)(C)c1ccc(CS(=O)CC(O)CO)cc1 (stereo not given),.,.,.,.,.
Cc1cccc(N2CCN(C(=O)C3(S(=O)(=O)c4ccc(Cl)cc4)CC3)CC2)c1C,8.6,/,/,/,/
CC(C)CNC(=O)C(=O)N/N=C/c1cccs1,.,.,.,/,.
CC(=O)Nc1ccc(NC(=O)c2ccc(C)c(S(=O)(=O)Nc3cccc(C)c3)c2)cc1,.,/,/,/,/
COC(=O)c1cc(Cl)nc2ccccc12,.,/,/,/,/
CSc1nsc(SCC(=O)Nc2ccc(Br)cn2)n1,.,.,.,.,.
O=C(O)c1cccc2c1C(=O)N(Cc1ccncc1)C2,.,.,.,.,72.0
O=[N+]([O-])c1ccc(CSc2nc3ccccc3o2)cc1,.,.,.,.,.
Cc1cccc(-n2ccnc2SCC(=O)Nc2cc(C)on2)c1,.,.,.,.,30
COc1ccccc1NC(=O)Cn1cnc2sc(C)c(S(=O)(=O)N3CCCCC3)c2c1=O,8.9,.,.,.,.
CCCCn1c(SCC(=O)Nc2nnc(CC)s2)nc2c1c(=O)n(C)c(=O)n2C,.,.,.,.,.
COc1ccc(CCC(=O)Nc2ccccc2C(F)(F)F)cc1,.,.,.,.,.
SMILES,RAM network inh,Yeast life ext,BB579 growth dn,Phagocytosis inh,Measles CPE
Cc1ccc(S(=O)(=O)/C(C#N)=C/c2ccccc2OCc2ccccc2)cc1,8.6,.,.,.,.
O=C(NCC(=O)N(CCN1CCOCC1)C(C(=O)NC1CCCC1)c1ccccc1)c1cccs1 (stereo not given),.,/,/,/,/
Cc1ccc(C(=O)NC(=S)Nc2ccc(S(=O)(=O)N3CCN(C)CC3)cc2)cc1,.,.,.,/,63
CCOc1cc2c3c(c1)C1(OCCO1)C(=O)N3C(C)(C)CC2C (stereo not given),.,.,.,.,.
Nc1nc(SCC(=O)NCCc2ccccc2)[nH]c(=O)c1-c1ccccc1,.,/,/,/,/
CCCCC(=O)Nc1ccc(C(=O)Nc2ccc(S(=O)(=O)N3CCCC3)cc2)cc1,8.6,.,.,/,.
COc1ccc(N2Cc3cccc(C(=O)O)c3C2=O)cc1,.,28.5,.,.,.
CC(=O)NCC(=O)OCC(=O)c1ccc(C)c(C)c1,.,.,.,.,.
COC(=O)c1c(C(=O)OC)c(-c2cccc(Cl)c2)n2c1CS(=O)C2 (stereo not given),.,/,/,/,/
O=C1NCCN1Cc1ccccc1F,.,.,.,/,40
O=C(Nc1nc(-c2ccccn2)cs1)C1COc2ccccc2O1 (stereo not given),.,.,93,/,.
CCOc1cc(CNc2nn[nH]n2)ccc1OCC(=O)NC(C)(C)C,.,/,/,/,/
CNC(=O)C1CC(=O)N(CCCc2ccccc2)C(=Nc2ccccc2)S1 (stereo not given),9.0,.,.,.,.
O=C1c2ccc(Oc3ccc([N+](=O)[O-])cc3)cc2C(=O)N1c1ccncc1,.,/,/,/,/
Cc1ccc(S(=O)(=O)CCC(=O)OCC(=O)c2ccc(C)c(C)c2)cc1,11,.,.,.,30
Cc1cc(OCC(O)CNC(C)(C)C)ccc1Cl (stereo not given),.,/,/,/,/
COc1ccccc1NC(=O)c1ccc(NS(=O)(=O)c2ccc(F)c(F)c2F)cc1,.,.,.,/,.
CCCCCCNC(=O)c1c(O)c2ccccc2[nH]c1=O,.,36,.,.,.
O=C1NCCN1Cc1ccc(F)cc1,.,.,.,.,36
C/C(Cn1nnc([N+](=O)[O-])n1)=N\NC(=O)c1cccc(Cl)c1,.,.,.,.,.
C=CCNC(=O)/C(C#N)=C/c1ccccc1OCc1ccc(C(=O)OC)cc1,.,35,.,.,.
CCOC(=O)c1cc([N+](=O)[O-])c([N+](=O)[O-])cc1NC(C)=O,.,.,99,.,.
CCC1CC(C)(C(=O)Nc2ccc(S(N)(=O)=O)cc2)OC1=O (stereo not given),.,49,.,.,.
CCCCNC(=O)CCn1c(=O)c2ccccc2n(Cc2ccc(F)cc2)c1=O,.,.,.,.,.
CCOC(=O)C1=C(CSc2nc(-c3ccccc3)ccc2C#N)OC(N)=C(C#N)C1c1ccccc1 (stereo not given),8.6,.,.,.,.
SMILES,RAM network inh,Yeast life ext,BB579 growth dn,Phagocytosis inh,Measles CPE
CC1(C)CC(CCNC(=O)c2ccc(-n3cnnn3)cc2)CC(C)(C)N1,.,.,.,.,30
CCC(C)c1ccccc1NC(=O)Cc1coc2cc3c(cc12)CCC3 (stereo not given),9.5,.,.,.,.
Cc1nn(-c2ccccc2)c(N2CCCCC2)c1/C=N/O,.,.,.,/,54
Cc1ccc(C(=O)N/C(=C\c2ccc(-c3cccc([N+](=O)[O-])c3)o2)C(=O)NC(C)(C)C)cc1,.,.,.,.,.
CCCSc1nc(N)cc(=O)[nH]1,.,34,.,.,.
C=CCNC(=O)C(C#N)c1nc2ccccc2nc1N1CCCCCC1 (stereo not given),9.0,.,.,.,.
CCn1ccc(C(=O)Nc2ccc(S(=O)(=O)Nc3ccccc3OC)cc2)n1,.,67,.,.,.
Cc1ccc(S(=O)(=O)/C(C#N)=C/c2c(N3CCC(C(N)=O)CC3)nc3ccccn3c2=O)cc1,.,.,.,.,.
COc1ccc(CN(Cc2ccc(C(=O)O)cc2)C(=S)Nc2ccc(C)cc2)cc1OC,.,/,/,/,/
CC(C)CCn1c(-c2nonc2N)nc2ccccc21,10.1,/,.,/,.
COc1cc(OC)c(OC)cc1CNCCSc1nnnn1C,.,/,/,/,/
COC(=O)c1ccc(-n2nnnc2SCc2ccccc2OC)cc1,9.6,.,.,.,.
CCn1ccnc1CN(C)Cc1nc(CCC(C)C)no1,.,/,/,/,/
Nc1nonc1C(=O)NCCN=Cc1cc(Cc2ccccc2)cc(Br)c1O,.,.,99.4,.,.
Cc1c(-c2ccccc2)nc2ccccc2c1C(=O)NCc1cccs1,.,.,.,.,.

# Screening data from PubChem.
